In ChEMBL document CHEMBL4387780, “Molecular and cellular studies evaluating a potent 2-cyanoindolizine catechol diether NNRTI targeting wildtype and Y181C mutant HIV-1 reverse transcriptase” (Bioorg Med Chem Lett, 2019):
Converted amounts (≈) assume the structure as drawn.

Tests used:
[1] = Solubility of the compound in water at pH 7; format: physicochemical
[2] = Cytotoxicity against human MT2 cells infected with wild-type HIV1 NL4-3 measured 48 hrs by MTT assay; format: cell-based
[3] = test system: Human immunodeficiency virus 1; assay: Antiviral activity against HIV1 NL4-3 harboring Y181C mutant infected in human MT2 cells measured 5 days post-infection by MTT assay
[4] = test system: Human immunodeficiency virus 1; assay: Antiviral activity against wild-type HIV1 NL4-3 infected in human MT2 cells measured 5 days post-infection by MTT assay; conditions: for EC50: Human immunodeficiency virus 1, NL4-3, MT2, 5 days
[5] = molecular target: Human immunodeficiency virus type 1 reverse transcriptase (Human immunodeficiency virus 1, UniProt Q72547); assay: Inhibition of recombinant HIV1 reverse transcriptase p66/p51 expressed in Escherichia coli BL21 (DE3) pLysS cells preincubated followed by primer/template addition and measured after 30 mins by picogreen dye-based fluorescence assay
Outline: (§1)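 RT pre-incubated with inhibitor at increasing concentrations to allow binding. Reaction started by adding substrate and co-substrates, run 30 min at 10 nM active-site RT, then quenched with EDTA. dsDNA product read as RFU with PicoGreen dye. Each concentration in triplicate, with a pre-quenched negative control. IC50 from a quadratic inhibition curve fit.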

[6] = molecular target: Human immunodeficiency virus type 1 reverse transcriptase (Human immunodeficiency virus 1, UniProt Q72547, Y181C); assay: Inhibition of recombinant HIV1 reverse transcriptase p66/p51 Y181C mutant expressed in Escherichia coli BL21 (DE3) pLysS cells preincubated followed by primer/template addition and measured after 30 mins by picogreen dye-based fluorescence assay; outline: as §1
[7] = Cytotoxicity against human MT2 cells infected with HIV1 NL4-3 harboring Y181C mutant measured 48 hrs by MTT assay; format: cell-based
[8] = Human immunodeficiency virus 1, NL4-3, MT2, 5 days, read-out: EC50

`Cc1cc(C#N)cc(C)c1Oc1nc(Nc2ccc(C#N)cc2)nc(N)c1Br` [ETRAVIRINE] showed a solubility [1] of under 1 µg/mL.
With `Cc1ccnc2c1NC(=O)c1cccnc1N2C1CC1` [NEVIRAPINE] the CC50 at 48 h [2] was over 100000 nM, the EC50 [3] was “Not Active” and the EC50 [4] was 300 nM.
In the case of `N#Cc1cc2c(Oc3ccc(F)cc3OCCn3ccc(=O)[nH]c3=O)cc(F)cn2c1`, the CC50 at 48 h [2] is reported as 90000 nM, the Activity [3] is reported as “Dose-dependent effect” and the EC50 [3, 8] is reported as 3.2 nM. It also gave an IC50 [5] of 4.5 nM, an IC50 [6] of 5.5 nM and a CC50 at 48 h [7] of 55000 nM. For the same molecule, the solubility [1] was 43.8 µg/mL (≈ 103 µM), the Activity [4] was “Dose-dependent effect” and the EC50 [4] was 4.7 nM.
With `Cc1cc(/C=C/C#N)cc(C)c1Nc1ccnc(Nc2ccc(C#N)cc2)n1` [RILPIVIRINE] the CC50 at 48 h [2] was 8000 nM and the EC50 [3, 8] was […].
